Source: ChEMBL document CHEMBL5696442, “Discovery of type II inhibitors of TGFβ-activated kinase 1 (TAK1) and mitogen-activated protein kinase kinase kinase kinase 2 (MAP4K2)” (J Med Chem, 2015)
Calls of active or inactive are those of the source. The calls are words filed in the database; no cut-off is given here.

What was measured:
[1] = target: Tyrosine-protein kinase receptor UFO (Homo sapiens) (UniProt P30530); experiment: Inhibition of AXL (unknown origin) at 10 uM by Ambit Kinomescan binding assay
Chain of Tyrosine-protein kinase receptor UFO (Homo sapiens) (P30530 whole entry): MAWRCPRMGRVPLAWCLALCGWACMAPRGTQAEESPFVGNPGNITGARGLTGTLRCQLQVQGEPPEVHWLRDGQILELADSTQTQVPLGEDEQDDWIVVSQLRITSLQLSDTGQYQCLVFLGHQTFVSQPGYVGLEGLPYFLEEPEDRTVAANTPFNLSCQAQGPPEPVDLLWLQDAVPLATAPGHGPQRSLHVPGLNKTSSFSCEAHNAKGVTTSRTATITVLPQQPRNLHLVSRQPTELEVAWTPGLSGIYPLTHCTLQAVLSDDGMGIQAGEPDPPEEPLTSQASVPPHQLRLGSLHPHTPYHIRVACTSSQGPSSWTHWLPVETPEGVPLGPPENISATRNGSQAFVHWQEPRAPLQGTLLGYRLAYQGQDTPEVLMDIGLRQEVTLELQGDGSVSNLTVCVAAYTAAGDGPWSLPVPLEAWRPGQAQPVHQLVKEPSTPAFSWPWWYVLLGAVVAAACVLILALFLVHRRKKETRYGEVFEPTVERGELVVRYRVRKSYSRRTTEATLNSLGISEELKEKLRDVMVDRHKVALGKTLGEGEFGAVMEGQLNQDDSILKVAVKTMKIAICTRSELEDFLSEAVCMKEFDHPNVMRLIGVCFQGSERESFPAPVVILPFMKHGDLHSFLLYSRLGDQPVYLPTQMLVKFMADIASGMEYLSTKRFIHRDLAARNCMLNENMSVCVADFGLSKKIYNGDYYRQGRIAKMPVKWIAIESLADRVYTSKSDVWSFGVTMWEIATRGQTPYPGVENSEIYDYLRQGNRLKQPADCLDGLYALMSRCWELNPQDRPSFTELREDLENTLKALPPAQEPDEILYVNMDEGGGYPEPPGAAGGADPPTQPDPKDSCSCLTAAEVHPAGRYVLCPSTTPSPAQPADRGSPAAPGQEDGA
How it was run: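 In vitro ATP-site competition binding assay against a panel of over 420 kinases (KinomeScan), with compound tested at 10 or 1 μM.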

[2] = target: T1, Serine/threonine-protein kinase LATS1 (Homo sapiens) (UniProt O95835); experiment: Inhibition of LATS1 Lys2 labeling site in human A-375 cells at 5 uM by KiNativ Profiling analysis relative to control; format: cell-based
T1 sequence (whole entry): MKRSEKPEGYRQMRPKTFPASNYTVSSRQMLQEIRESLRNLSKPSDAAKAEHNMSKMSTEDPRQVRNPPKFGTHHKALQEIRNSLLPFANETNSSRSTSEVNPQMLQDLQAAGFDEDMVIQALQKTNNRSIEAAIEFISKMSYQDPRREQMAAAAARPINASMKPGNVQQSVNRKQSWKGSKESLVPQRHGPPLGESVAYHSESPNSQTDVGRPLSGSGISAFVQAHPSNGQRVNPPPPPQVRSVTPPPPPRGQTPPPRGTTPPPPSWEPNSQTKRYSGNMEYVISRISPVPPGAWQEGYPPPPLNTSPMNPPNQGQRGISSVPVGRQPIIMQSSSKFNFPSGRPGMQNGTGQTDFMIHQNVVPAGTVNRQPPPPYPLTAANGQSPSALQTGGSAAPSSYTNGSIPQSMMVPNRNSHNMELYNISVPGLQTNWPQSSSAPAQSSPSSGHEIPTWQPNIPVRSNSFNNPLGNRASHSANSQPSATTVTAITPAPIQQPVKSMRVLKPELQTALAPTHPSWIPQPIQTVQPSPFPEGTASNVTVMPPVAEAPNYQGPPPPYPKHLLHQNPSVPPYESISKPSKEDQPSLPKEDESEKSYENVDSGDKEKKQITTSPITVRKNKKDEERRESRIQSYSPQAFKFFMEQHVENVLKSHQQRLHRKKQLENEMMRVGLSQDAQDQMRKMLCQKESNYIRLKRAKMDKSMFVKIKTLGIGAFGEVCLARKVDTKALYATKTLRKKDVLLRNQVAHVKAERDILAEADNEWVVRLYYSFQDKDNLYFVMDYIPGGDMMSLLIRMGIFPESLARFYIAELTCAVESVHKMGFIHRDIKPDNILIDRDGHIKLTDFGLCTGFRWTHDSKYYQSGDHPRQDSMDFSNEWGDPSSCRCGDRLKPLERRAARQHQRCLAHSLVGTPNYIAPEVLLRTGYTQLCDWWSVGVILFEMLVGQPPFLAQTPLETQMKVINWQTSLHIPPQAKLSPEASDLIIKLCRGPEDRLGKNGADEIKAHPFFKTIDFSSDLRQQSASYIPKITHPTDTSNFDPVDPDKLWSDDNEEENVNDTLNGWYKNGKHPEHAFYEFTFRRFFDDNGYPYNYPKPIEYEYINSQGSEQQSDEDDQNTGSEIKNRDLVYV

[3] = target: TGF-beta receptor type-1 (Homo sapiens) (UniProt P36897); experiment: Inhibition of TGFBR1 (unknown origin) at 1 uM by Ambit Kinomescan binding assay relative to control
Chain of TGF-beta receptor type-1 (Homo sapiens) (P36897 whole entry, canonical isoform): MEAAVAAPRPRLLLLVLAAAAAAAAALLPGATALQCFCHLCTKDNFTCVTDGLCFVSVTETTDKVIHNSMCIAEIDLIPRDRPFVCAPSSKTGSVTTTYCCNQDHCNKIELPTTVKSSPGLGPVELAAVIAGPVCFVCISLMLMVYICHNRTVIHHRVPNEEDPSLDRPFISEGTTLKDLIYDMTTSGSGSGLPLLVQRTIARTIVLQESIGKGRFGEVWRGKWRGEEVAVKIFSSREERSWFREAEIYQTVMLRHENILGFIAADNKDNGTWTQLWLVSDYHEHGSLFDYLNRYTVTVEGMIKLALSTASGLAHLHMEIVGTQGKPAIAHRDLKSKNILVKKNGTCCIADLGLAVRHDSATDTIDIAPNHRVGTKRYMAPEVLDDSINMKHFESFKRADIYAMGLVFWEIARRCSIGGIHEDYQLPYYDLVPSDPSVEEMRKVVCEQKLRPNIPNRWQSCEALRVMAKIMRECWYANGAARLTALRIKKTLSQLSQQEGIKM

[4] = target: Casein kinase I isoform epsilon (Homo sapiens) (UniProt P49674); experiment: Inhibition of CSNK1E (unknown origin) at 1 uM by Ambit Kinomescan binding assay relative to control
Chain of Casein kinase I isoform epsilon (Homo sapiens) (P49674 whole entry, looked up, canonical isoform): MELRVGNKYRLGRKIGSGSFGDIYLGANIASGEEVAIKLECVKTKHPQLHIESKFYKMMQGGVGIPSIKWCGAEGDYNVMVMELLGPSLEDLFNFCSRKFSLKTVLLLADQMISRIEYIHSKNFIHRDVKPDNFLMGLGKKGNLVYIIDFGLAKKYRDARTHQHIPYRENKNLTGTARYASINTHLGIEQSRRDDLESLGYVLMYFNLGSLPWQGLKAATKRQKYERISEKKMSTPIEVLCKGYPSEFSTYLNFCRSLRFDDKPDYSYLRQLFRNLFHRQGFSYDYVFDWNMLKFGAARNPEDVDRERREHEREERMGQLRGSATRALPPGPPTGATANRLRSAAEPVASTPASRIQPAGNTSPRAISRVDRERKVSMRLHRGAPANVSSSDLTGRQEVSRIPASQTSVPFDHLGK

[5] = system: Tyrosine-protein kinase ABL1 (Homo sapiens), P00519 [Y253F]; experiment: Inhibition of phosphorylated ABL1 Y253F mutant (unknown origin) at 1 uM by Ambit Kinomescan binding assay relative to control; values are per cent of control
[6] = target: Serine/threonine-protein kinase PLK1 (Homo sapiens) (UniProt P53350); experiment: Inhibition of PLK1 Lys2 labeling site in human A-375 cells at 0.05 uM by KiNativ Profiling analysis relative to control; format: cell-based
Chain of Serine/threonine-protein kinase PLK1 (Homo sapiens) (P53350 whole entry): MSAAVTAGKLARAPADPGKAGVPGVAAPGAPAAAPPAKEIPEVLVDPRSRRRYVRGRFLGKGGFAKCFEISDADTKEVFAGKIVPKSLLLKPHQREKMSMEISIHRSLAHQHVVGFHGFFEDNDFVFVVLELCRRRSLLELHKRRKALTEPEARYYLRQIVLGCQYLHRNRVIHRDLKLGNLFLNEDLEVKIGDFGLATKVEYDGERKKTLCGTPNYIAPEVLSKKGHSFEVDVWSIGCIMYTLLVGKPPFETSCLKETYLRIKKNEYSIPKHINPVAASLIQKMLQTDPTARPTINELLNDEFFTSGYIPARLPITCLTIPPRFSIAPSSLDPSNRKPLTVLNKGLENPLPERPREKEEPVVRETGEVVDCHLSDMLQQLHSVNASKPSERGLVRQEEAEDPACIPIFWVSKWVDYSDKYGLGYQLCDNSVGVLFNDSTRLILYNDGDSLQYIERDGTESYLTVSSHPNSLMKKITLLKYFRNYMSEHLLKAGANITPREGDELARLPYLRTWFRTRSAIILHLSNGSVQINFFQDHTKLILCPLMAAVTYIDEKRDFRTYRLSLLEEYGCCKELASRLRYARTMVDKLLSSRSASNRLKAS

[7] = target: Serine/threonine-protein kinase SIK1 (Homo sapiens) (UniProt P57059); experiment: Inhibition of SIK Lys2 labeling site in human Huh-7 cell lysate at 1 uM by KiNativ Profiling analysis relative to control; format: subcellular
Chain of Serine/threonine-protein kinase SIK1 (Homo sapiens) (P57059 whole entry): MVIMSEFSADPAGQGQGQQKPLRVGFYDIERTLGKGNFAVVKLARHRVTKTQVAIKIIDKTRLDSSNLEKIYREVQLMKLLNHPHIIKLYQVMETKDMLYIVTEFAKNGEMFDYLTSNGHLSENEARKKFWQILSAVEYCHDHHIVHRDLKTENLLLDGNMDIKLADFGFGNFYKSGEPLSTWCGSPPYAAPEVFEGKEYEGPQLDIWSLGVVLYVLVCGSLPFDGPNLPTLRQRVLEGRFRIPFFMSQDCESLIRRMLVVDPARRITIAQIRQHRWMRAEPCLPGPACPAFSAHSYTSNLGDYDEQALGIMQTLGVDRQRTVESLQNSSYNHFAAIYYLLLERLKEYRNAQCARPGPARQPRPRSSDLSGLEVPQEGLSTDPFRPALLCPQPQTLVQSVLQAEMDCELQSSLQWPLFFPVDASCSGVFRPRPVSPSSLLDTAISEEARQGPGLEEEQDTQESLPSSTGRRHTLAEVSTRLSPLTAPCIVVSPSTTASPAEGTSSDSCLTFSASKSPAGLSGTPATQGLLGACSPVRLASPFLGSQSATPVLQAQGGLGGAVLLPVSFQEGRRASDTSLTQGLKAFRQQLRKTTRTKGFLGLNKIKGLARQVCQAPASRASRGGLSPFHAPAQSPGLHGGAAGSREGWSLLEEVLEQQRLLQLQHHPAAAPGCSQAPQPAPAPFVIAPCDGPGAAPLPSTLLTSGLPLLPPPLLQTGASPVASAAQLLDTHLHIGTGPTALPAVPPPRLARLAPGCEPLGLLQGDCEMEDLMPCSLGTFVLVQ

[8] = target: T2, Dual specificity mitogen-activated protein kinase kinase 6 (Homo sapiens) (UniProt P52564); experiment: Inhibition of MAP2K6 Lys2 labeling site in human Huh-7 cell lysate at 1 uM by KiNativ Profiling analysis relative to control; format: subcellular
T2 sequence (whole entry): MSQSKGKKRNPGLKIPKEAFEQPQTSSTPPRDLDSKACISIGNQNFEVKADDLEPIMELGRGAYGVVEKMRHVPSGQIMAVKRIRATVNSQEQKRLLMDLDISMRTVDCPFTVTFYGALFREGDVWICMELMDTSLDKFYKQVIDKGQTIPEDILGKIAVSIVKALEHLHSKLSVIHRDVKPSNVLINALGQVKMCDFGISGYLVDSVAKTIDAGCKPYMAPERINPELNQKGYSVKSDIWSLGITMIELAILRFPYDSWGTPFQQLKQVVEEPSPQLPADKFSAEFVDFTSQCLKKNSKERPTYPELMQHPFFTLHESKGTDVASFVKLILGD

[9] = target: Tyrosine-protein kinase Yes (Homo sapiens) (UniProt P07947); experiment: Inhibition of YES ACT labeling site in human Huh-7 cell lysate at 1 uM by KiNativ Profiling analysis relative to control; format: subcellular
Chain of Tyrosine-protein kinase Yes (Homo sapiens) (P07947 2-543 limits assumed): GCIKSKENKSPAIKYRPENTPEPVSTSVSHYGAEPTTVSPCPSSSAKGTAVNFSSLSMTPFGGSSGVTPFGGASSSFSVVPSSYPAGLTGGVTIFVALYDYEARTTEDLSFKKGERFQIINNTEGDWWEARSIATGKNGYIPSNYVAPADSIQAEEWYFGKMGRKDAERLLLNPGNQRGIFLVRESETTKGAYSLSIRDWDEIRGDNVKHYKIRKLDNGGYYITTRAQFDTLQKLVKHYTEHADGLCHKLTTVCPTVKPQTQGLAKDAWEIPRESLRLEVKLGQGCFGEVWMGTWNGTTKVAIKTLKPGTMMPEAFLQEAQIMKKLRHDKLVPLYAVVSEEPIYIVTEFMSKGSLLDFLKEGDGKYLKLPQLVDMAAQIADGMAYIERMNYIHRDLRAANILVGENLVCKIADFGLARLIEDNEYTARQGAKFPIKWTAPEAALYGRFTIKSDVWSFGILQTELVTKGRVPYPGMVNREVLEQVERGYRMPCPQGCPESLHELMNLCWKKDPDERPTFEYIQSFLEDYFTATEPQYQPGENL

In the case of CCN1CCN(Cc2ccc(NC(=O)c3ccc(C)c(Oc4ccnc5[nH]ccc45)c3)cc2C(F)(F)F)CC1, the inhibition [1] was “inactive” and the inhibition [2] was -6.4%.

CCN1CCN(Cc2ccc(NC(=O)c3ccc(C)c(/C=C/c4cnc5[nH]ccc5c4OC)c3)cc2C(F)(F)F)CC1 showed an inhibition [3] of 100%, an inhibition [4] of 80% and a percent of control [5] of 0.75%. The inhibition [6] was 1.3%.

CNc1cc(Oc2cc(C(=O)Nc3cc(N4CCN(C)CC4)cc(C(F)(F)F)c3)ccc2C)ncn1 gave an inhibition [7] of -1.3%, an inhibition [8] of -4% and an inhibition [9] of 22%.
